According to ChEMBL document CHEMBL3351291, “Lajollamycins, nitro group-bearing spiro-β-lactone-γ-lactams obtained from a marine-derived Streptomyces sp” (J Nat Prod, 2014):
Calls of active or inactive are those of the source. The calls are words filed in the database; no cut-off is given here.

What was measured:
A549 = experiment: Cytotoxicity against human A549 cells; type: functional, cell-based
[1] = Cytotoxicity against human SNU638 cells; type: functional, cell-based; conditions: SNU-638
[2] = Cytotoxicity against human HCT116 cells; type: functional, cell-based; conditions: HCT-116
Escherichia coli = experiment: Antibacterial activity against Escherichia coli ATCC 35270; type: functional
Aspergillus fumigatus = experiment: Antifungal activity against Aspergillus fumigatus; type: functional, organism-based
[3] = Cytotoxicity against human SKHEP1 cells; type: functional, cell-based; conditions: SK-HEP1
K562 = experiment: Cytotoxicity against human K562 cells; type: functional, cell-based
MDA-MB-231 = experiment: Cytotoxicity against human MDA-MB-231 cells; type: functional, cell-based
Staphylococcus aureus = experiment: Antibacterial activity against Staphylococcus aureus ATCC 6538p; type: functional
Proteus hauseri = experiment: Antibacterial activity against Proteus hauseri NBRC 3851; type: functional
Kocuria rhizophila = experiment: Antibacterial activity against Kocuria rhizophila NBRC 12708; type: functional
Salmonella enterica = experiment: Antibacterial activity against Salmonella enterica ATCC 14028; type: functional
Candida albicans = experiment: Antifungal activity against Candida albicans; type: functional, organism-based
Bacillus subtilis = experiment: Antibacterial activity against Bacillus subtilis ATCC 6633; type: functional
[4] = Inhibition of Candida albicans isocitrate lyase using isocitrate substrate
Summary of the method: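 Recombinant ICL at 2.5 μg/mL in 20 mM sodium phosphate buffer, pH 7.0, with 1.27 mM threo-DL(+)-isocitrate, 3.75 mM MgCl2 and 4.1 mM phenylhydrazine. Reaction started on substrate addition, with or without inhibitor in DMSO (0.5% final). After 30 min at 37 °C, glyoxylate phenylhydrazone was read at 324 nm. Percent inhibition was taken against an inhibitor-free control, with 3-nitropropionic acid as positive control.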

Compound | IC50 (A549) | IC50 [1] | IC50 [2] | MIC (Escherichia coli) | Activity (Aspergillus fumigatus) | IC50 [3] | IC50 (K562) | IC50 (MDA-MB-231) | MIC (Staphylococcus aureus) | MIC (Proteus hauseri) | MIC (Kocuria rhizophila) | MIC (Salmonella enterica) | Activity (Candida albicans) | MIC (Bacillus subtilis) | IC50 ([4]; read-out: IC50) | IC50 [4]
CO[C@@H](C[C@@H](C)[C@@H](O)/C=C/C=C/CNC(=O)C(C)(C)[C@H](O)\C(C)=C/C=C/C=C/C(C)=C(\C)[N+](=O)[O-])[C@]1(O)[C@@H](C)C(=O)N(C)[C@]12C(=O)O[C@@H]2C | > 100 µM | > 100 µM | > 100 µM | > 128 µg/mL | inactive | > 100 µM | > 100 µM | > 100 µM | > 128 µg/mL | > 128 µg/mL | > 128 µg/mL | > 128 µg/mL | inactive | > 128 µg/mL | 120 µM | 
O=C(O)CC[N+](=O)[O-] |  |  |  |  |  |  |  |  |  |  |  |  |  |  |  | 4.2 µg/mL
CO[C@@H](C[C@@H](C)[C@@H](O)/C=C/C=C/CNC(=O)C(C)(C)[C@H](O)/C(C)=C/C=C/C=C/C(C)=C(\C)[N+](=O)[O-])[C@]1(O)[C@@H](C)C(=O)N(C)[C@@]12COC2=O | > 100 µM | > 100 µM | > 100 µM | > 128 µg/mL | inactive | > 100 µM | > 100 µM | > 100 µM | > 128 µg/mL | > 128 µg/mL | > 128 µg/mL | > 128 µg/mL | inactive | > 128 µg/mL | 40 µM | 
COC(CC(C)C(O)/C=C/C=C/CNC(=O)C(C)(C)C(O)\C(C)=C/C=C\C=C\C(C)=C(/C)[N+](=O)[O-])C1(O)C(C)C(=O)N(C)C12C(=O)OC2C (stereo unspecified) [LAJOLLAMYCIN] | > 100 µM | > 100 µM | > 100 µM | > 128 µg/mL | inactive | > 100 µM | > 100 µM | > 100 µM | > 128 µg/mL | > 128 µg/mL | > 128 µg/mL | > 128 µg/mL | inactive | > 128 µg/mL | 42 µM | 
CO[C@@H](C[C@@H](C)[C@@H](O)/C=C/C=C/CNC(=O)C(C)(C)[C@H](O)/C(C)=C/C=C/C=C/C(C)=C(\C)[N+](=O)[O-])[C@]1(O)[C@@H](C)C(=O)N(C)[C@]12C(=O)O[C@@H]2C | > 100 µM | > 100 µM | > 100 µM | > 128 µg/mL | inactive | > 100 µM | > 100 µM | > 100 µM | > 128 µg/mL | > 128 µg/mL | > 128 µg/mL | > 128 µg/mL | inactive | > 128 µg/mL | 50 µM | 
